Screening data deposited in PubChem by several laboratories.
hERG protect: hERG rescue from dofetilide block, primary screen, cell-based, CHO-hERG, FluxOR thallium flux, dofetilide IC70; dofetilide IC70 present; activation (rescue from dofetilide block), less the hit threshold, % at 10 µM; Voltage-gated inwardly rectifying potassium channel KCNH2 (Homo sapiens), Q12809; actives 0.51% (n = 310,000);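 active means activation above the mean of controls blocked by dofetilide plus 5 SD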;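 further: thallium influx through hERG after potassium depolarization seen as dye fluorescence rise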
KCNK9 inh: KCNK9 potassium channel inhibitors, primary screen, HEK293 cells, thallium flux; B-score at 10 µM; FluxOR thallium flux fluorescence; hits give low values; Potassium channel subfamily K member 9 (Homo sapiens), Q9NPC2; actives 1.2% (n = 310,000);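 active means ratio B-score over 3 SD below the library mean, with starting fluorescence within 5 SD of its mean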;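 further: negative B-score means less thallium flux so channel inhibition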
KCC2 mod: KCC2 cotransporter modulators, thallium flux, primary screen, cell-based, HEK293 KCC2, FluoZin-2 fluorescence, MLSMR | Solute carrier family 12 member 5 (Homo sapiens), Q9H2X9 | actives 2.2% (n = 190,000) | B-score of Tl+ flux slope (higher = more flux/activation; lower = inhibition) at 10 µM | KCC2 cells, thallium flux FluoZin-2 fluorescence;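 active means thallium flux slope and its plate-corrected score both differing from the plate sample mean at a set confidence after two filtering rounds, in either direction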;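 further: slope of fluorescence scaled to starting intensity during 10 to 20 s after thallium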
KCNQ1 inh: inhibitors of human KCNQ1 channel, primary screen, cell-based, thallium flux, high-throughput. Potassium voltage-gated channel subfamily KQT member 1 (Homo sapiens), P51787. CHO-K1 KCNQ1, FluxOR thallium flux fluorescence; hits give high values. B-score at 10 µM. actives 1.3% (n = 310,000);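 active means compounds whose thallium flux B-score, printed positive for inhibition, exceeds three library SD while starting fluorescence stays within three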;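 further: channel opened by potassium depolarization with thallium stimulus after 20 min compound exposure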
KCNK3 inh: human KCNK3 channel inhibitors, primary screen, CHO cells, FluxOR thallium flux, B-score | actives 0.84% (n = 340,000) | FluxOR fluorescence; hits give low values | B-score at 10 µM;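 active means B-score under library mean minus 4 SD, starting fluorescence ratio at most library mean plus 5 SD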;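 further: more negative B-score means stronger inhibition of thallium flux through KCNK3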
KCNQ1 pot: potentiators or activators of KCNQ1 channel, primary screen, cell-based, thallium flux, high-throughput | Potassium voltage-gated channel subfamily KQT member 1 (Homo sapiens), P51787 | CHO-K1 KCNQ1, thallium flux FluxOR fluorescence; hits give high values | B-score at 10 µM | actives 0.35% (n = 310,000) | AID 2648, 2010;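 active means fluorescence ratio B-score, a plate-corrected score, at least three library SD, with initial intensity B-score within 5 SD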
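Assay system: CHO-K1 cells stably expressing KCNQ1. Medium: assay buffer for compound exposure, DMSO matched across wells. Timing: 37 °C overnight plating, 90-min dark dye load, 20-min compound pretreatment. Signal: kinetic FluxOR fluorescence, 10 s baseline plus 110 s post-stimulus.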
KCNQ1 block val: KCNQ1 potassium channel inhibitors, confirmation, cell-based, Tl flux, duplicate. shares compounds with KCNQ1 inh. KCNQ1 cell line, FluxOR thallium flux fluorescence. inhibition, % at 10 µM. actives 93% (n = 1,600). AID 588353, 2011;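 active means primary screen active, with duplicate mean exceeding buffer control mean plus 3 SD of buffer wells, cut at about 28% in these data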
CHO Tl flux: thallium flux effects in parental CHO cells, counter-screen for KCNQ1 inhibitor project, cell-based, Tl flux | parental CHO-K1, FluxOR thallium flux fluorescence ratio; hits give low values; zero means no signal rise above baseline | fluorescence ratio (Tl flux) at 10 µM | shares compounds with KCNQ1 inh | AID 588366, 2011 | actives 21% (n = 1,600);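 active means mean of duplicate thallium-flux fluorescence ratios in parental host cells more than 5 SD below the buffer control mean, cut at about 0.38 in these data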;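 further: ratio is peak minus minimum fluorescence divided by baseline fluorescence; actives read low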
KCNQ1 ephys val: KCNQ1 channel inhibitors, confirmation, orthogonal assay, cell-based, automated electrophysiology; shares compounds with KCNQ1 inh; calls only at 10 µM; KCNQ1-CHO cells, automated patch clamp current; actives 20% (n = 490);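 active means KCNQ1 current drop exceeding 3 SD of negative control wells, seen in both duplicate runs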;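 further: steady state current during a 2 s step from -80 to +40 mV; negative values mean current inhibition and positive values mean potentiation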
KCNQ2 inh: KCNQ2 channel inhibition, selectivity assay for KCNQ1 inhibitor project, cell-based; shares compounds with KCNQ1 inh; KCNQ2 cells, FluxOR thallium flux fluorescence; inhibition, % at 10 µM; actives 71% (n = 1,600); AID 651746, 2012;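 active means mean percent inhibition of the KCNQ2 thallium signal more than 5 SD above the buffer-only control wells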;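 further: KCNQ2 expressed in CHO cells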
KCNQ1 KCNE1 spec: KCNQ1/KCNE1 channel inhibition, selectivity assay for KCNQ1 inhibitor project, CHO-K1 cells, thallium flux, FluxOR. shares compounds with KCNQ1 inh. FluxOR thallium flux fluorescence. inhibition, % at 10 µM. actives 77% (n = 1,600). AID 652147, 2013;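 active means mean percent inhibition of duplicate wells above the buffer-only control mean plus 3 SD of those controls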
Large screens that a line does not name were inactive (follow-up assays come after a bar, where shown). Compounds with a hit are over-represented: about 4.1% of the library has one in this group of screens.

COc1ccccc1NC(=O)C(Sc1ccccc1)c1ccccc1 (configuration not stated)	KCNQ1 inh 10 | KCNQ1 block val 83.5 | CHO Tl flux inactive | KCNQ2 inh 112.3% | KCNQ1 KCNE1 spec 88.5%
COc1cc2ncc(S(=O)(=O)c3ccccc3)c(N3CCCC(C)C3)c2cc1OC (configuration not stated)	KCNQ1 inh 11 (no result: KCC2 mod) | KCNQ1 block val 152 | CHO Tl flux 0.28 | KCNQ2 inh 164% | KCNQ1 KCNE1 spec active
CC(OC(=O)CCC(=O)N1CCN(S(=O)(=O)c2ccc3ccccc3c2)CC1)C(=O)NC(N)=O (configuration not stated)	none (no result: KCC2 mod)
COc1ccc(NS(=O)(=O)c2ccc(-c3cnc(C4CC4)o3)cc2)cc1OC	KCNQ1 inh 8 (no result: KCC2 mod) | KCNQ1 block val 86 | CHO Tl flux inactive | KCNQ2 inh 83% | KCNQ1 KCNE1 spec inactive
Fc1ccc(CNC(=S)Nc2ccc(OC(F)F)cc2)cc1	KCNQ1 inh 7 | KCNQ1 block val 56 | CHO Tl flux inactive | KCNQ2 inh inactive | KCNQ1 KCNE1 spec 40%
CC(=O)c1ccc(OCC(=O)N2CCCC(Nc3ccc(C)c(C)c3)C2)cc1 (configuration not stated)	none (no result: KCC2 mod)
Oc1ccc(N=Nc2ccc3c(c2)OCCO3)c(O)c1	none
CCN(Cc1ccncc1)C(=O)c1cccc(S(=O)(=O)N2CCCCC2)c1	none (no result: hERG protect, KCNK9 inh, KCC2 mod, KCNQ1 inh, KCNQ1 pot)
CN(C)c1ccc(C(c2ccc(N(C)C)cc2)C(O)c2ccccc2)cc1 (configuration not stated)	none (no result: hERG protect, KCNK9 inh, KCC2 mod, KCNQ1 inh, KCNQ1 pot)
CCCN1CCC(=O)N(CCSc2ccccc2)CC1	none (no result: KCC2 mod)
O=c1oc2c(-c3cccc(F)c3)cc(O)cc2s1	KCNQ1 inh 11 | KCNQ1 block val 74 | CHO Tl flux inactive | KCNQ2 inh inactive | KCNQ1 KCNE1 spec 64%
Cc1ccccc1Nc1cc(C)c2c(O)cccc2n1	KCNQ1 inh 7 | KCNQ1 block val 31 | CHO Tl flux inactive | KCNQ2 inh 71% | KCNQ1 KCNE1 spec inactive
C/C(=N\NC(=O)c1nnn(-c2nonc2N)c1CN1CCCCC1)c1ccccc1O	none (no result: KCC2 mod)
O=C(CCN1CCOCC1)c1ccc2c(c1)OCCO2	KCNQ1 inh 8 | KCNQ1 block val 64 | CHO Tl flux 0.36 | KCNQ2 inh inactive | KCNQ1 KCNE1 spec 60%
CCOC(=O)C1=C(CC)Nc2ccccc2N=C1NC(=O)Nc1ccc(Cl)c(Cl)c1	KCNK9 inh -6.89, KCNQ1 inh 11 | KCNQ1 block val 115.5 | CHO Tl flux inactive | KCNQ1 ephys val inactive | KCNQ2 inh inactive | KCNQ1 KCNE1 spec inactive
Cn1c(C(=O)NCCCN2CCCCCC2)cc2c(=O)n(C)c3ccccc3c21	none (no result: hERG protect, KCNK9 inh, KCNQ1 inh, KCNQ1 pot)
CC1CCN(C(=O)CN2C(=O)C(C)(C)Oc3ccc(C(=O)NC(C)C)cc32)CC1	none (no result: KCC2 mod)
Cc1cc(OCC(=O)Nc2ccncc2)ccc1Br	KCNQ1 inh 13 (no result: KCC2 mod) | KCNQ1 block val 72 | CHO Tl flux inactive | KCNQ2 inh inactive | KCNQ1 KCNE1 spec inactive
O=C1CC(=C(c2ccccc2)c2ccccc2)C(=O)N1CCCN1CCN(c2cccc(Cl)c2)CC1	none
CCCCOc1[nH]c2nc(-c3ccco3)n(Cc3ccco3)c(=N)c2c1C#N	KCNK9 inh -7.2, KCNQ1 inh 14 | KCNQ1 block val 76.5 | CHO Tl flux inactive | KCNQ2 inh 78.0% | KCNQ1 KCNE1 spec 81.0%
COc1ccc(N/C(N)=N/c2nc(CSc3ccc(Cl)cc3)cc(=O)[nH]2)cc1	none
Fc1ccccc1N1CCN(c2nc3ccccc3n3nnnc23)CC1	KCNQ1 inh 7 | KCNQ1 block val 76.0 | CHO Tl flux inactive | KCNQ2 inh 71.0% | KCNQ1 KCNE1 spec 83.5%
CSc1ccccc1C(=O)N1CCCC(CNC(=O)c2ccc(F)cc2)C1 (configuration not stated)	none (no result: KCC2 mod)
Cc1ccc(S(=O)(=O)N(CC(=O)N=Nc2c(O)[nH]c3ccccc23)c2cccc(C)c2)cc1	KCNQ1 inh 7 | KCNQ1 block val 76.5 | CHO Tl flux inactive | KCNQ2 inh 80.3% | KCNQ1 KCNE1 spec 129.5%
N#Cc1c(C(F)(F)F)cc(=O)n2c1[nH]c1ccccc12	KCNQ1 inh 6 (no result: KCC2 mod) | KCNQ1 block val 38 | CHO Tl flux inactive | KCNQ2 inh 107% | KCNQ1 KCNE1 spec inactive
c1ccc(Cn2nnnc2C(c2cccnc2)N2CCN(C3CCCCC3)CC2)cc1 (configuration not stated)	KCNQ1 inh 8 (no result: KCC2 mod) | KCNQ1 block val 39.0 | CHO Tl flux inactive | KCNQ2 inh 64.0% | KCNQ1 KCNE1 spec 37.5%
CCOC(=O)c1c(C)nc(C(Cl)(Cl)Cl)nc1N	KCNQ1 inh 8 | KCNQ1 block val 86 | CHO Tl flux inactive | KCNQ2 inh inactive | KCNQ1 KCNE1 spec 88%
O=C(CCSc1ccc(Br)cc1)c1ccc(O)cc1	none (no result: KCC2 mod)
CCC1CCCCN1C(=O)c1cc(COc2ccc3ncccc3c2)on1 (configuration not stated)	KCNQ1 inh 12, KCNK3 inh -9 (no result: KCC2 mod) | KCNQ1 block val 124 | CHO Tl flux inactive | KCNQ2 inh 86% | KCNQ1 KCNE1 spec 112%
O=C(c1ccc(F)cc1F)N1CCCc2ccccc21	none (no result: KCC2 mod)
COc1ccc(NC(=O)C2Cc3cc(S(=O)(=O)N4CCCCC4)ccc3N2C(C)=O)cc1Cl (configuration not stated)	none (no result: KCC2 mod)
CC1CCc2c(sc(NC(=O)c3cccn3C)c2C(N)=O)C1 (configuration not stated)	none (no result: hERG protect, KCNK9 inh, KCC2 mod, KCNQ1 inh, KCNQ1 pot)
O=C1c2ccccc2CC1(Cc1ccccc1)Cc1ccccc1	KCNQ1 inh 9 | KCNQ1 block val 124 | CHO Tl flux 0.33 | KCNQ2 inh 114% | KCNQ1 KCNE1 spec 164%
